Only some compounds are listed: those with a hit (about 1.6% of all), similar ones and a draw of the others.
ABHD4 inh: inhibits mouse alpha/beta hydrolase domain 4. purified mABHD4, FP-Rh probe fluorescence polarization. inhibition, % at 8.92 µM. 370,000 tested, 0.54% active. AID 720543;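 active = inhibition exceeding the mean over every tested compound plus 3 SD, cut at about 30% in these data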;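 also: 0% = plate median of compound wells and 100% = S159A mutant with DMSO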
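Material: mouse ABHD4 enzyme, wild type; Benchmarks: S159A mutant high control, sample median low control; Buffer or medium: HEPES pH 7.0, NaCl, Pluronic buffer; Signal: fluorescence polarization; Read-out: percent inhibition of probe binding, normalized to plate controls; Timing: pre-incubation 45 min, probe exposure 60 min, at 25 °C; Dosing: 8.92 µM, single dose.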
DAGLB inh: diacylglycerol lipase beta (human) inhibition; Q8NCG7; HEK293T DAGLB membrane lysate, EnzChek fluorogenic substrate; inhibition, % at 5.17 µM; 340,000 tested, 0.059% active; AID 504411; in the data active = inhibition above about 34%;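 also: 0% = enzyme with vehicle and 100% = wells lacking enzyme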
SIAE primary: inhibitors of human sialic acid acetylesterase SIAE; 370,000 tested, 0.69% active; inhibition, % at 9.66 µM; AID 1053197; Q9HAT2; SIAE FP-Rh probe binding, fluorescence polarization;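 active = inhibition above a cutoff: mean of compounds within the control limits plus 3 SD of those, cut at about 17% in these data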;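 also: 0% = plate median of compound wells and 100% = probe without SIAE protein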
HTRA1 inh: HTRA1 (human) protease inhibition. inhibition, % at 5.96 µM. recombinant HTRA1, FP-rhodamine activity-based probe, fluorescence polarization. 340,000 tested, 0.5% active; in the data active = inhibition above about 36%;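 also: 0% = enzyme with DMSO and 100% = wells lacking enzyme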
TCR CD3 inh: inhibitors of human TCR-CD3 interaction; TAMRA-labeled TCR probe fluorescence, biochemical; 360,000 tested, 0.37% active; AID 651800; inhibition, % at 9.4 µM; in the data active = inhibition above about 19%;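 also: recombinant mutant TCR 2C K166C tagged with TAMRA read by polarization; 0% = receptor in buffer alone and 100% = receptor with positive control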
SIAE inh conf: human SIAE inhibition, confirmation. inhibition, % at 9.66 µM. AID 1117263. shares compounds with SIAE primary. SIAE FP-Rh activity-based probe, fluorescence polarization. 2,300 tested, 13% active;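 active = mean inhibition of the replicates above the hit cutoff set in the primary screen, cut at about 17% in these data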;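 also: 0% = SIAE with DMSO and probe and 100% = probe without SIAE; inhibitors lower polarization as more probe stays unbound to SIAE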
Numbers without * were called inactive.

Results for CC(=O)N1CCN(c2ccc(NCc3ccc4c(c3)OCO4)cc2)CC1 ?
ABHD4 inh: 18; DAGLB inh: 4; SIAE primary: 20*; HTRA1 inh: 23; TCR CD3 inh: 6; SIAE inh conf: 6

How did CCc1nc(C)cn1S(=O)(=O)c1cc(C)c(OC)cc1C do in these assays?
ABHD4 inh: 2; DAGLB inh: -4; SIAE primary: -2; HTRA1 inh: -1; TCR CD3 inh: 2

How did Nc1ccn([C@@H]2O[C@H](C(=O)NCCc3ccc(F)cc3)[C@@H](O)[C@H]2O)c(=O)n1 do in these assays?
ABHD4 inh: 6; SIAE primary: 9; TCR CD3 inh: -4

What do the screens show for `C#CCCCN([C@H](C(=O)OC)C(C)C)S(=O)(=O)c1ccccc1Br`?
ABHD4 inh: -15; SIAE primary: -3

Results for Cc1ccc(C)c(OCCC(=O)OCC(=O)N(C)c2c(N)n(Cc3ccccc3)c(=O)[nH]c2=O)c1 ?
ABHD4 inh: -6; DAGLB inh: 0; SIAE primary: 18*; HTRA1 inh: -9; TCR CD3 inh: 8; SIAE inh conf: 4

How did CCCCCCCCN1C(=O)[C@@H](CC(=O)N2CCCC2)C[C@@]2(C(=O)OC)C1=C[C@H](C(C)C)O[C@@H]2C1CC1 do in these assays?
ABHD4 inh: -6; SIAE primary: -2

What do the screens show for `COc1ccc(Cn2cc(CN3[C@@H](c4ccccc4)COc4cc(Br)ccc4S3(=O)=O)nn2)cc1`?
ABHD4 inh: -1; SIAE primary: -2; TCR CD3 inh: 0

Results for Cc1cccc(C)c1NC(=O)C(c1ccccc1)N1CCC(c2ccccc2)CC1 (stereo not drawn) ?
ABHD4 inh: 2; SIAE primary: -6; TCR CD3 inh: 1

Results for CC[C@]1(c2ccc(C)cc2)C(=O)N(C(=O)OC(C)C)N1C(=O)OC(C)C ?
ABHD4 inh: 7; SIAE primary: 0

Results for CCCn1cnc2cc(NCc3cccc(OC)c3O)ccc21 ?
ABHD4 inh: 9; DAGLB inh: 3; SIAE primary: 25*; HTRA1 inh: 12; TCR CD3 inh: 4; SIAE inh conf: 5

What do the screens show for `COC(=O)Nc1ccc(S(=O)(=O)N2CCCC(C(=O)O)C2)cc1` (stereo not drawn)?
ABHD4 inh: -1; DAGLB inh: 0; SIAE primary: 19*; HTRA1 inh: 1; TCR CD3 inh: -4; SIAE inh conf: 5

How did C#CCN(Cc1cccc(F)c1)C(=O)c1nnc2c3cc(F)ccc3n(S(=O)(=O)c3ccc(OC)cc3)c2n1 do in these assays?
ABHD4 inh: 3; SIAE primary: 0; TCR CD3 inh: 4

What do the screens show for `Cc1c(N=Cc2cccnc2)c(=O)n(-c2ccccc2)n1C`?
ABHD4 inh: 5; DAGLB inh: -2; SIAE primary: 21*; HTRA1 inh: 2; TCR CD3 inh: -1; SIAE inh conf: 3

What do the screens show for `Cc1ccccc1N=C1Nc2ccccc2N[C@]12C[C@H]1CCC(=O)N3CC[C@@H](C2)[C@@H]13`?
ABHD4 inh: 8; DAGLB inh: 2; SIAE primary: 18*; HTRA1 inh: 5; TCR CD3 inh: -3; SIAE inh conf: 1

How did O=C(Nc1ccccc1C(F)(F)F)c1ccsc1 do in these assays?
ABHD4 inh: -8; DAGLB inh: 4; SIAE primary: -3; HTRA1 inh: 2; TCR CD3 inh: -5

What do the screens show for `COc1ccc(CCNC(=O)CNCC(c2ccccc2)N(C)C)cc1OC` (stereo not drawn)?
ABHD4 inh: 14; DAGLB inh: 2; SIAE primary: 19*; HTRA1 inh: 10; TCR CD3 inh: -2; SIAE inh conf: 1

Results for Nc1ccn([C@@H]2O[C@H](C(=O)NCc3ccc4c(c3)OCO4)[C@@H](O)[C@H]2O)c(=O)n1 ?
ABHD4 inh: -3; SIAE primary: 52*; TCR CD3 inh: 2; SIAE inh conf: 49*

What do the screens show for `NC(=O)c1ncn([C@@H]2O[C@H](C(=O)N[C@H](Cc3ccccc3)C(=O)O)[C@@H](O)[C@H]2O)n1`?
ABHD4 inh: 6; SIAE primary: 7; TCR CD3 inh: -8

What do the screens show for `CCCOn1nnnc1-c1ccccc1`?
ABHD4 inh: 8; DAGLB inh: -5; SIAE primary: 18*; HTRA1 inh: 2; TCR CD3 inh: 5; SIAE inh conf: 3

How did Cn1cc(C(=O)N2CCc3ccccc32)cn1 do in these assays?
ABHD4 inh: 2; DAGLB inh: -1; SIAE primary: 184*; HTRA1 inh: 7; TCR CD3 inh: -3; SIAE inh conf: 1

What do the screens show for `COc1ccc2[nH]c(O)c(N=NC(=O)Cc3cccs3)c2c1`?
ABHD4 inh: 20; DAGLB inh: 8; SIAE primary: 18*; HTRA1 inh: 9; TCR CD3 inh: 12; SIAE inh conf: 11
